This is an account of results in ChEMBL document CHEMBL4622994, “Facile Synthesis of Aminomethyl Phosphinate Esters as Serine Protease Inhibitors with Primed Site Interaction” (ACS Med Chem Lett, 2020).

pKi: −log10 of the molar value. The source made the active and inactive calls. The calls are words filed in the database; no cut-off is given here.

Experiment [1] is filed under the species Bos taurus. As to the kind of experiment: Inhibition of bovine chymotrypsin at 100 uM preincubated for 30 mins followed by FP-rhodamine addition measured after 30 mins by fluorescence assay. A digest of the protocol: (§1)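 Competitive activity-based protein profiling. Enzyme was treated with compound at 100 μM, or with DMSO control. Residual active enzyme was then labeled with the general serine hydrolase activity-based probe FP-rhodamine and detected by fluorescent labeling.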

Experiment [2] is filed under the species Bos taurus. Put plainly: Inhibition of bovine chymotrypsin assessed as ratio of Kinact to Ki using flurogenic substrate as chymotrypsin substrate 2 by fluorescence assay. A digest of the protocol:
(§2)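 Progress-curve inhibition kinetics for irreversible covalent inhibitors, fitted to a two-step model: reversible non-covalent binding, then irreversible reaction with the enzyme. kinact is the rate constant of the irreversible step at infinite inhibitor concentration. KI is the inhibitor concentration giving an observed rate constant of 1/2 kinact. The kinact/KI ratio expresses overall potency. Inhibitors were tested as diastereomer mixtures; the dilution series spanned 200 to 26.7 μM.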

The nature of experiment [3]: Inhibition of bovine chymotrypsin using flurogenic substrate as chymotrypsin substrate 2 by fluorescence assay. The arrangement: species or system Bos taurus. A digest of the protocol: as §2
Experiment [4] is filed under the species Bos taurus. Put plainly: Inhibition of bovine chymotrypsin assessed as inactivation constant using flurogenic substrate as chymotrypsin substrate 2 by fluorescence assay. The procedure, abridged:
as §2

The target of experiment [5] is T1, Neutrophil elastase (Homo sapiens) (UniProt P08246).
T1 sequence (whole entry): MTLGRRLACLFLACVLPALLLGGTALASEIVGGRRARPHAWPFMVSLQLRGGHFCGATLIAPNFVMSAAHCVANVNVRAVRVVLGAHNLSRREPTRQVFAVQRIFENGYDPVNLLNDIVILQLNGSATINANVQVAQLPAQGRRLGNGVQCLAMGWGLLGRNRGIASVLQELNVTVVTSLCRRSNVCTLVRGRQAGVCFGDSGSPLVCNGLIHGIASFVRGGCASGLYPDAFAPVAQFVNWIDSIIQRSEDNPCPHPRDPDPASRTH
Put plainly: Inhibition of human neutrophil Elastase assessed as ratio of Kinact to Ki using flurogenic substrate as elastase substrate V by fluorescence assay. A digest of the protocol:
as §2

Experiment [6] is filed under the species Sus scrofa. Put plainly: Inhibition of porcine pancreatic elastase assessed as ratio of Kinact to Ki using flurogenic substrate as elastase substrate V by fluorescence assay. A digest of the protocol: as §2
The next experiment deals with T2, Neutrophil elastase (Homo sapiens, UniProt P08246).
T2 sequence (P08246 whole entry): T1 sequence (whole entry)
As to the kind of experiment: Inhibition of human neutrophil elastase using flurogenic substrate as elastase substrate V by fluorescence assay. The procedure, abridged:
as §2

Experiment [7] addresses T1, Neutrophil elastase (Homo sapiens). As to the kind of experiment: Inhibition of human neutrophil Elastase assessed as inactivation constant using flurogenic substrate as elastase substrate V by fluorescence assay. The procedure, abridged: as §2
Experiment [8] is described as follows: Inhibition of porcine pancreatic elastase using flurogenic substrate as elastase substrate V by fluorescence assay. The arrangement: species or system Sus scrofa. The procedure, abridged:
as §2

The species entered for experiment [9] is Sus scrofa. The settings on record: 100 uM.
Experiment [10] addresses T1, Neutrophil elastase (Homo sapiens). Put plainly: Inhibition of human neutrophil Elastase at 100 uM preincubated for 30 mins followed by FP-rhodamine addition measured after 30 mins by fluorescence assay. The procedure, abridged:
as §1

Experiment [11] concerns the target T3, Cathepsin G (Homo sapiens) (UniProt P08311).
T3 sequence (whole entry): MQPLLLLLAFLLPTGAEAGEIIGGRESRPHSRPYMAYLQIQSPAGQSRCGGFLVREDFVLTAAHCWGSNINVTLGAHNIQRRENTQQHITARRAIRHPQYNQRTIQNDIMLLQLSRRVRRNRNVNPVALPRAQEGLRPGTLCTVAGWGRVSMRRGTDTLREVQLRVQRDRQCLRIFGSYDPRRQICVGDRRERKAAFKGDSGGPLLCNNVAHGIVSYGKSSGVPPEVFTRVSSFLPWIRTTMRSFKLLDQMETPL
As to the kind of experiment: Inhibition of human cathepsin G at 100 uM preincubated for 30 mins followed by FP-rhodamine addition measured after 30 mins by fluorescence assay. A digest of the protocol:
as §1

As usually defined, the pKi is the Ki on a negative log10 scale, so that one unit is a factor of ten. As to `CCCP(=O)(Oc1ccccc1)C(NC(=O)OCc1ccccc1)c1ccccc1` (stereo not drawn), in the experiment listed under Bos taurus [1], the inhibition entry was “Active”. In addition, the Ratio in the experiment filed under Bos taurus [2] amounted to 404 M⁻¹ s⁻¹. In experiment [3], this compound showed a pKi of 4.84. For the same compound, the Kinact in the experiment listed under Bos taurus [4] is 5.84 ×10⁻³ /s.

With `O=C(NC(c1ccccc1)P(=O)(Oc1ccccc1)c1ccccc1)OCc1ccccc1` (stereo not drawn), the inhibition entry in the experiment listed under Bos taurus [1] was “Active”. In the experiment listed under Bos taurus [2], the Ratio was found to be 3.4 ×10³ /M/s. The compound also had a pKi in [3] of 6.34. Besides, in the experiment filed under Bos taurus [4], the Kinact is 1.57 ×10⁻³ /s.

For `CCCP(=O)(Oc1ccccc1)C(NC(=O)OCc1ccccc1)C(C)C` (stereo not drawn), the inhibition entry in the experiment listed under Bos taurus [1] is “inactive”.

For the compound `CC(C)C(NC(=O)OCc1ccccc1)P(=O)(Oc1ccccc1)Oc1ccccc1` (stereo not drawn), the Ratio in [5] came out at 200 M⁻¹ s⁻¹. In the experiment filed under Sus scrofa [6], the Ratio result was “inactive”. This compound also had a pKi on Neutrophil elastase of 5.53. For the same compound, the Kinact in [7] amounted to 0.59 ×10⁻³ /s.

As to `CC(C)CC(NC(=O)OCc1ccccc1)P(=O)(Oc1ccccc1)C(C)(C)C` (stereo not drawn), in the experiment listed under Bos taurus [1], the inhibition result was “inactive”.

As for `CC(C)C(NC(=O)OCc1ccccc1)P(=O)(Oc1ccccc1)C(C)(C)C` (stereo not drawn), the inhibition result in the experiment listed under Bos taurus [1] is “inactive”.

As for `CC(C)CC(NC(=O)OCc1ccccc1)P(=O)(Oc1ccccc1)c1ccccc1` (stereo not drawn), the inhibition result in the experiment listed under Bos taurus [1] is “Active”. In the experiment listed under Bos taurus [2], the Ratio worked out at 978 M⁻¹ s⁻¹. Moreover, the pKi in experiment [3] was 4.67. In addition, in the experiment filed under Bos taurus [4], the Kinact worked out at 21.1 ×10⁻³ /s.

Take `CC(C)C(NC(=O)OCc1ccccc1)P(=O)(Oc1ccccc1)c1ccccc1` (stereo not drawn): the results for the negative-log Ki (pKi) (in experiment [8]; in experiment [3]; on Neutrophil elastase) were 3.88, 5.13 and 4.29, respectively. Also, the inhibition result (in the experiment listed under Bos taurus [1]; in the experiment listed under Sus scrofa [9]; in experiment [10]) was “Active” throughout.

With `O=C(NC(Cc1ccccc1)P(=O)(Oc1ccccc1)Oc1ccccc1)OCc1ccccc1` (stereo not drawn), the Ratio in the experiment filed under Bos taurus [2] is 8.1 ×10³ /M/s. In experiment [3], this compound gave a pKi of 6.16. Also, in the experiment listed under Bos taurus [4], the Kinact came out at 5.63 ×10⁻³ /s.

Turning to `CC(C)(C)P(=O)(Oc1ccccc1)C(NC(=O)OCc1ccccc1)c1ccccc1` (stereo not drawn), the inhibition result in the experiment filed under Bos taurus [1] was “inactive”.

With `O=C(NC(Cc1ccccc1)P(=O)(Oc1ccccc1)c1ccccc1)OCc1ccccc1` (stereo not drawn), the inhibition entry (in the experiment listed under Bos taurus [1]; in [11]) was “Active” throughout. Besides, the Ratio in the experiment filed under Bos taurus [2] stood at 16.4 ×10³ /M/s. For the same compound, the pKi in [3] is 5.85. Besides, in the experiment filed under Bos taurus [4], the Kinact is 23 ×10⁻³ /s.

On to `CCCP(=O)(Oc1ccccc1)C(CC(C)C)NC(=O)OCc1ccccc1` (stereo not drawn), for which, in the experiment listed under Bos taurus [1], the inhibition entry is “Active”. Further, the Ratio in the experiment filed under Bos taurus [2] was 188 M⁻¹ s⁻¹. In experiment [3], this compound had a pKi of 4.89. Besides, the Kinact in the experiment listed under Bos taurus [4] is 2.44 ×10⁻³ /s.
